A word on the half-life: it is how long it takes for the measured level to halve.

This note sets out measurements from ChEMBL document CHEMBL3785035, “Phase II Metabolic Pathways of Spectinamide Antitubercular Agents: A Comparative Study of the Reactivity of 4-Substituted Pyridines to Glutathione Conjugation” (Medchemcomm, 2016).

What all share (assay type): ADME, subcellular
Data set [1] can be described thus: Half life in rat liver S9 fraction at 100 uM preincubated for 5 mins followed by glutathione addition measured after 2 hrs by LC-MS/MS analysis. The method, boiled down: (§1)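 S9 (rat or human) at 10 mg/mL in 0.1 M potassium phosphate pH 7.4, with 1 mM MgCl2. Preincubated 5 min at 37 °C, 150 rpm, then started with glutathione (0.2 mM in incubation). Controls lacked glutathione. Sampled 0–120 min, quenched in ice-cold methanol with internal standard. Parent measured by HILIC LC-MS/MS and expressed as % of time zero. Mean with %CV.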

Data set [2] in a line: Metabolic stability in rat liver S9 fraction assessed as parent compound remaining at 100 uM preincubated for 5 mins followed by UDPGA addition measured after 2 hrs by LC-MS/MS analysis. Particulars: read-out: Stability. The method, boiled down:
(§2)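 Glucuronidation: 2 mg/mL rat or human S9 in 0.1 M potassium phosphate pH 7.4, activated with alamethicin (50 μg) 15 min on ice. Then 1 mM MgCl2 was added, with 5 min preincubation at 37 °C. Started with UDPGA (5 mM in incubation); controls without UDPGA. Samples taken to 120 min and quenched with methanol plus internal standard. LC-MS/MS; % parent relative to time zero.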

Data set [3] in a line: Metabolic stability in human liver S9 fraction assessed as parent compound remaining at 100 uM preincubated for 5 mins followed by UDPGA addition measured after 2 hrs by LC-MS/MS analysis. As to conditions: read-out: Stability. The method, boiled down: as §2
Data set [4] deals with Liver. Nature of the data set: (§3) Metabolic stability in rat liver S9 fraction assessed as parent compound remaining at 100 uM preincubated for 5 mins followed by PAPS addition measured after 2 hrs by LC-MS/MS analysis. Particulars: s9, 2 h, 100 µM. The method, boiled down: (§4)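 Sulfation incubation: rat or human liver S9 at 2 mg/mL in 0.1 M potassium phosphate pH 7.4 with 1 mM MgCl2. Preincubated 5 min at 37 °C, then started with PAPS (0.2 mM in incubation). Controls lacked PAPS. Aliquots taken over 120 min and quenched in cold methanol with internal standard. LC-MS/MS read-out; parent remaining expressed against time zero.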

Data set [5] concerns Liver. Nature of the data set: (§5) Metabolic stability in human liver S9 fraction assessed as parent compound remaining at 100 uM preincubated for 5 mins followed by PAPS addition measured after 2 hrs by LC-MS/MS analysis. As to conditions: s9, 2 h, 100 µM. The method, boiled down:
as §4

The nature of data set [6]: Metabolic stability in rat liver S9 fraction assessed as parent compound remaining at 100 uM preincubated for 5 mins followed by glutathione addition measured after 2 hrs by LC-MS/MS analysis. As to conditions: read-out: Stability. The method, boiled down:
as §1

Data set [7] in a line: Half life in human liver S9 fraction at 100 uM preincubated for 5 mins followed by glutathione addition measured after 2 hrs by LC-MS/MS analysis. The method, boiled down:
as §1

Data set [8] in a line: Metabolic stability in human liver S9 fraction assessed as parent compound remaining at 100 uM preincubated for 5 mins followed by glutathione addition measured after 2 hrs by LC-MS/MS analysis. Particulars: read-out: Stability. The method, boiled down:
as §1

Data set [9] can be described thus: as §3. As to conditions: liver S9 fraction, read-out: Stability. The method, boiled down: as §4
A short description of data set [10]: as §5. Particulars: liver S9 fraction. The method, boiled down:
as §4

For `CN[C@@H]1[C@H](O)[C@H](NC)[C@H]2O[C@]3(O)[C@H](O[C@@H]2[C@H]1O)O[C@H](C)C[C@H]3NC(=O)Cc1ccccn1`, the figures for the half-life at 100 µM in data set [1] and in [7] were above 50 h and 38 h, respectively. Further, the remaining at 2 h, 100 µM in data set [2] was above 93%; in [3] it was above 93%; in data set [6], 99.8%; in [8], 96.7%. The Stability in the data set on Liver [4] is given as 89%; in the data set on Liver [5], above 96%.
With `CN[C@@H]1[C@H](O)[C@H](NC)[C@H]2O[C@]3(O)[C@H](O[C@@H]2[C@H]1O)O[C@H](C)C[C@H]3NC(=O)Cc1ccc(F)cn1`, the half-life at 100 µM in data set [1] is 32.6 h; in [7] it was above 50 h. For the same compound, the remaining at 2 h, 100 µM in data set [2] is above 93%; in data set [3], above 93%; in [9], above 95%; in data set [10], above 96%; in data set [6], 96.6%; in [8] it was 98.7%.
Regarding `CN[C@@H]1[C@H](O)[C@H](NC)[C@H]2O[C@]3(O)[C@H](O[C@@H]2[C@H]1O)O[C@H](C)C[C@H]3NC(=O)Cc1ccc(Cl)cn1`, the half-life at 100 µM in data set [1] and in data set [7] was above 50 h each time. Further, the remaining at 2 h, 100 µM is above 93% in [2]; above 93% in [3]; above 95% in data set [9]; above 96% in data set [10]; 99.4% in [6]; 99.9% in data set [8].
With `CN[C@@H]1[C@H](O)[C@H](NC)[C@H]2O[C@]3(O)[C@H](O[C@@H]2[C@H]1O)O[C@H](C)C[C@H]3NC(=O)Cc1cc(Cl)ccn1`, the half-life at 100 µM is 3.35 h in data set [1] and above 50 h in data set [7]. Moreover, the remaining at 2 h, 100 µM in [2] was above 93%; in data set [3], above 93%; in [6] it was 71.9%; in data set [8], 98.7%. Moreover, the values for the Stability in the data set with Liver [4] and in the data set with Liver [5] were 88% and above 96%, respectively.
As for `CN[C@@H]1[C@H](O)[C@H](NC)[C@H]2O[C@]3(O)[C@H](O[C@@H]2[C@H]1O)O[C@H](C)C[C@H]3NC(=O)Cc1cc(Cl)c(C)cn1`, the half-life at 100 µM in [1] is 0.66 h; in data set [7], 23 h. The remaining at 2 h, 100 µM in [2] is above 93%; in data set [3] it was above 93%; in data set [6] it was 12.9%; in [8], 93.5%. The Stability result is “Stable” in the data set with Liver [4] and 91% in the data set with Liver [5].
Consider `CN[C@@H]1[C@H](O)[C@H](NC)[C@H]2O[C@]3(O)[C@H](O[C@@H]2[C@H]1O)O[C@H](C)C[C@H]3NC(=O)Cc1cc(Cl)c(OC)cn1`, for which the half-life at 100 µM in data set [1] is 6.7 h; in [7] it was above 50 h. Further, the remaining at 2 h, 100 µM in data set [2] was above 93%; in [3], above 93%; in data set [9], above 95%; in data set [10] it was above 96%; in data set [6], 81.1%; in [8], 98.8%.
As for `CN[C@@H]1[C@H](O)[C@H](NC)[C@H]2O[C@]3(O)[C@H](O[C@@H]2[C@H]1O)O[C@H](C)C[C@H]3NC(=O)Cc1ccc(O)cn1`, the half-life at 100 µM in [1] and in [7] was above 50 h in each case. Besides, the remaining at 2 h, 100 µM in data set [2] is above 93%; in data set [3] it was above 93%; in data set [9] it was above 95%; in [10] it was above 96%; in [6] it was 98.6%; in data set [8], 99.9%.
With `CN[C@@H]1[C@H](O)[C@H](NC)[C@H]2O[C@]3(O)[C@H](O[C@@H]2[C@H]1O)O[C@H](C)C[C@H]3NC(=O)Cc1cc(Cl)c(F)cn1`, the half-life at 100 µM in data set [1] and in data set [7] was above 50 h throughout. Moreover, the remaining at 2 h, 100 µM is above 93% in [2]; above 93% in data set [3]; above 95% in data set [9]; above 96% in [10]; 98.6% in data set [6]; 98.6% in [8].
Consider `CC(=O)Nc1ccc(O)cc1` [ACETAMINOPHEN], for which the half-life at 100 µM in data set [1] is 1.48 h; in data set [7], 4.4 h. The remaining at 2 h, 100 µM turned out to be 43% in data set [6] and 74.5% in data set [8].
